Measurements reported in ChEMBL document CHEMBL1134379, “Covalently induced activation of the delta opioid receptor by a fluorogenic affinity label, 7'-(phthalaldehydecarboxamido)naltrindole (PNTI)” (J Med Chem, 2001).

Legend:
[1] = molecular target: T1, Delta-type opioid receptor (Homo sapiens, UniProt P41143); test: Irreversible binding to delta receptor after pretreatment with naloxone (1 uM) at 20 nM of the compound.
[2] = molecular target: T1, Delta-type opioid receptor; test: Irreversible binding to delta receptor before pretreatment with naloxone (1 uM) at 20 nM of the compound.
[3] = molecular target: T1, Delta-type opioid receptor; test: Irreversible binding to delta receptor before pretreatment with naloxone (1 uM) at 1 uM of the compound.
[4] = molecular target: T1, Delta-type opioid receptor; test: Irreversible binding to delta receptor after pretreatment with naloxone (1 uM) at 1 uM of the compound.
[5] = molecular target: T1, Delta-type opioid receptor; test: Irreversible binding to delta receptor before pretreatment with naloxone (1 uM) at 1 uM
[6] = molecular target: T1, Delta-type opioid receptor; test: Binding affinity towards delta-opioid receptor from CHO cells; format: cell-based, Cricetulus griseus
[7] = molecular target: Kappa-type opioid receptor (Homo sapiens, UniProt P41145); test: Binding affinity towards opioid receptor kappa 1 from CHO cells; format: cell-based, Cricetulus griseus
Sequence of Kappa-type opioid receptor (P41145 whole entry): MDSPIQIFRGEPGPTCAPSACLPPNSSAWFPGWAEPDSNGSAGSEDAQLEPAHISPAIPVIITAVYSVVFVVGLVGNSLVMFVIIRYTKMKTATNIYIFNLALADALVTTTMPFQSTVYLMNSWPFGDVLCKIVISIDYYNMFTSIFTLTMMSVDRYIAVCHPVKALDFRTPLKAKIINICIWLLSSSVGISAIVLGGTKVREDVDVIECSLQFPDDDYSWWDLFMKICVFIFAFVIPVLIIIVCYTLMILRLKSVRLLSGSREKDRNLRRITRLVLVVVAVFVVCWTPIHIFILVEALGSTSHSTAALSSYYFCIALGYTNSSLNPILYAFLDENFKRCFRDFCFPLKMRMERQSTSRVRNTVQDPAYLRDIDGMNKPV

[8] = molecular target: Mu-type opioid receptor (Homo sapiens, UniProt P35372); test: Binding affinity towards mu-opioid receptor from CHO cells; format: cell-based, Cricetulus griseus
Sequence of Mu-type opioid receptor (P35372 whole entry): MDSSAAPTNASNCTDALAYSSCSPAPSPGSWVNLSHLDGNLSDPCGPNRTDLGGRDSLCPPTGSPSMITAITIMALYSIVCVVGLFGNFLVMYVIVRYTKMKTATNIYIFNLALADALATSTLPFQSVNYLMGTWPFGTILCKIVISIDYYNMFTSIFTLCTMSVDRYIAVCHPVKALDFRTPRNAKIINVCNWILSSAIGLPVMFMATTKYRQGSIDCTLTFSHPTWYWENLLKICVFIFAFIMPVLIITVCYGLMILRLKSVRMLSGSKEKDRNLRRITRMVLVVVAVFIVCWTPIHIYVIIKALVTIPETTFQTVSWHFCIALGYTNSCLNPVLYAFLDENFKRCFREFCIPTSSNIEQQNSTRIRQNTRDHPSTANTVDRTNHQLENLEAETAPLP

[9] = species on record: Mus musculus; test: Agonist activity in mouse vas deferens (MVD) assay.; format: functional, organism-based
Method in brief: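 Electrically stimulated mouse vas deferens preparation. The compound's inhibition of the twitch was measured and the IC50 was derived from the concentration–effect curve.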

[10] = system: Mus musculus; test: Antinociceptive activity by mouse tail-flick antinociceptive assay after icv administration in mouse.; format: functional

T1 sequence (P41143 whole entry): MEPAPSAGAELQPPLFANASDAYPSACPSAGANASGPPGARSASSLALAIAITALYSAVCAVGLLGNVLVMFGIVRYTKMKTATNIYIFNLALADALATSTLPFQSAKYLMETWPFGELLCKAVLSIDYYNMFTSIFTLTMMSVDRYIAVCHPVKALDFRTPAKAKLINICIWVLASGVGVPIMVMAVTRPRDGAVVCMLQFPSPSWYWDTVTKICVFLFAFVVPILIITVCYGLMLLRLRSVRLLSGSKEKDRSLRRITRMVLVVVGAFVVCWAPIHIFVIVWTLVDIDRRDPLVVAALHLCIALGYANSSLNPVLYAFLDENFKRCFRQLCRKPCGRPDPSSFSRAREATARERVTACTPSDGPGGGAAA

Structure (SMILES)	Binding [1] [%]	Binding [2] [%]	Binding [3] [%]	Binding [4] [%]	Binding [5] [%]	Ki [6] [nM]	Ki [7] [nM]	Ki [8] [nM]	IC50 [9] [nM]	ED50 [10] [nM]
O=C(Nc1cccc2c3c([nH]c12)C1Oc2c(O)ccc4c2[C@@]12CCN(CC1CC1)[C@H](C4)[C@]2(O)C3)c1ccccc1 (stereo partly drawn)	70	42	7	20	–	–	–	–	–	–
O=Cc1ccc(C(=O)Nc2cccc3c4c([nH]c23)C2Oc3c(O)ccc5c3[C@@]23CCN(CC2CC2)[C@H](C5)[C@]3(O)C4)cc1C=O (stereo partly drawn)	28	30	–	10	3	1.9	20.1	14.9	0.12	2.06
